This note sets out measurements from ChEMBL document CHEMBL3526127, “Absorption, elimination, and metabolism of CS-1036, a novel α-amylase inhibitor in rats and monkeys, and the relationship between gastrointestinal distribution and suppression of glucose absorption” (Drug Metab Dispos, 2013).

A short description of data set [1]: Drug excretion in cynomolgus monkey urine at 3 mg/kg, iv administered as single dose after 0 to 48 hrs by scintillation counting method. The format is ADME, organism-based, Macaca fascicularis. More on the design: dose 3 mg/kg, route intravenous. To be noted: in vivo.
In another data set the test system is Cynomolgus monkey. Description: Total drug excretion in cynomolgus monkey at 3 mg/kg, po administered as single dose after 0 to 48 hrs by scintillation counting method. In kind it is ADME, organism-based, Macaca fascicularis. Set-up: dose 3 mg/kg, route oral. To be noted: in vivo. Summed up:
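Fasted male cynomolgus monkeys (n = 4) were dosed with 14C-labelled drug at 3 mg/kg, iv via saphenous vein (191 µCi/kg) or orally by stomach catheter (156.5 µCi/kg). Urine, feces and cage-wash water were collected to 336 h. Radioactivity was measured by liquid scintillation counting, with feces homogenized in water, and expressed as % of dose.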

Data set [2] can be described thus: Drug excretion in F344 rat urine at 1 mg/kg, po administered as single dose after 0 to 168 hrs by scintillation counting method. In kind it is ADME, organism-based. More on the design: dose 1 mg/kg, route oral. To be noted: in vivo. Summed up: (§1)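 Fasted F344 rats (152–156 g iv via tail vein; 154–159 g oral; n = 4) received [14C]-labelled drug at 1 mg/kg (41.9 µCi/kg). Animals were kept in metabolic cages; urine and feces were collected to 168 h, and expired CO2 was trapped in 2-aminoethanol/2-methoxyethanol (1:1) to 48 h. Samples were counted by liquid scintillation (feces homogenized). Results are % of dose, mean ± S.D.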

The nature of data set [3]: Drug excretion in cynomolgus monkey feces at 3 mg/kg, iv administered as single dose after 0 to 48 hrs by scintillation counting method. The format is ADME, organism-based, Macaca fascicularis. Set-up: dose 3 mg/kg, route intravenous. To be noted: in vivo. Summed up: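 Fasted cynomolgus monkeys (n = 4) received [14C]-labelled drug at 3 mg/kg, iv via saphenous vein (191 µCi/kg) or orally by stomach catheter (156.5 µCi/kg). Urine, feces and water cage-wash were collected to 336 h. Samples were counted by liquid scintillation; feces were homogenized in 4-fold water. Results are % of dose, mean ± S.D.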

A short description of data set [4]: Drug excretion in F344 rat urine at 1 mg/kg, iv administered as single dose after 0 to 48 hrs by scintillation counting method. The format is ADME, organism-based. More on the design: dose 1 mg/kg, route intravenous. To be noted: in vivo. Put shortly: as §1
Data set [5] can be described thus: Drug excretion in F344 rat urine at 1 mg/kg, iv administered as single dose after 0 to 168 hrs by scintillation counting method. The format is ADME, organism-based. Set-up: dose 1 mg/kg, route intravenous. To be noted: in vivo. Put shortly: as §1
For the next data set, the system named is Plasma. Description: Drug metabolism in po dosed monkey plasma by LC-MS/MS method. To be noted: cynomolgus monkey, in vivo.
A short description of data set [6]: Drug excretion in F344 rat feces at 1 mg/kg, po administered as single dose after 24 hrs by scintillation counting method. Set-up: dose 1 mg/kg, route oral. In kind it is ADME, organism-based. To be noted: in vivo. Summed up:
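[14C]-labelled drug (1 mg/kg, 42.2 µCi/kg) was given orally to fasted F344 rats (164–168 g, n = 3). Urine and feces were collected to 24 h; feces were homogenized in 9 volumes of water, combusted and counted. Parent fraction came from the excreted radioactivity times the radio-HPLC (HILIC) peak-area ratio; mean ± S.D.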

The nature of data set [7]: Drug metabolism in monkey kidney S9 fractions at 0.42 uCi/ml assessed as metabolite formation in presence of NADPH after 1 hr at 37 degC by LC-MS/MS method. The format is ADME, tissue-based, Macaca mulatta. To be noted: rhesus monkey, s9, 1 h.
A short description of data set [8]: Drug metabolism in monkey intestinal S9 fractions at 0.42 uCi/ml assessed as metabolite formation in presence of NADPH after 1 hr at 37 degC by LC-MS/MS method. To be noted: cynomolgus monkey, s9, 1 h.
Data set [9] can be described thus: Drug metabolism in anaerobic culture broth of F344 rat cecal content assessed as 1,4-dideoxy-1,4-imino-D-arabinitol formation at 63.5 uCi/ml after 24 hrs at 35 degC by LC-MS/MS method. The format is ADME.
A short description of data set [10]: Tmax in cynomolgus monkey at 10 mg/kg, po administered as single dose by LC-MS/MS method. In kind it is ADME, organism-based, Macaca fascicularis. More on the design: dose 10 mg/kg, route oral. To be noted: in vivo. Put shortly:
(§2)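 Male F344 rats (146–185 g) and male cynomolgus monkeys (3.48–4.29 kg), n = 4 each, fasted overnight, received single iv or oral doses of 0.3, 1.0, 3.0 or 10.0 mg/kg. Monkeys had 2-week washouts between doses. Plasma was sampled to 48 h and assayed by LC-MS/MS with deuterated internal standard. Noncompartmental analysis: tmax observed; t1/2 by regression on ≥3 terminal log points; Vss = dose·AUMC/(AUC0–inf)²; Foral = oral/iv AUC0–inf at the same dose.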

Data set [11] in a line: Clearance in F344 rat at 0.3 mg/kg, iv administered as single dose by LC-MS/MS method. The format is ADME, organism-based. To be noted: in vivo. More on the design: dose 0.3 mg/kg, route intravenous. Summed up:
(§3)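 Fasted male F344 rats (146–185 g) and male cynomolgus monkeys (3.48–4.29 kg), n = 4 each, received a single iv dose; monkeys had 2-week washouts between doses. Blood was sampled up to 48 h and plasma stored at […]. Plasma parent was quantified by LC-MS/MS with a deuterated internal standard. CL = dose/AUC0–inf by noncompartmental analysis; mean ± S.D.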

The nature of data set [12]: AUC (0 to infinity) in cynomolgus monkey at 3 mg/kg, iv administered as single dose by LC-MS/MS method. To be noted: plasma. Set-up: time infinity, dose 3 mg/kg, route intravenous. The format is ADME, organism-based, Macaca fascicularis. Summed up: (§4)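 Fasted male F344 rats (146–185 g) or male cynomolgus monkeys (3.48–4.29 kg), n = 4 per dose, given single iv or oral dose of 0.3, 1.0, 3.0 or 10.0 mg/kg; monkeys dosed with 2-week washouts. Blood sampled to 48 h; plasma stored frozen. LC-MS/MS with deuterated internal standard. Noncompartmental analysis: AUClast by trapezoidal rule; AUC0–inf = AUClast + Ctz/terminal rate constant; mean ± S.D.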

The nature of data set [13]: Oral bioavailability in F344 rat at 3 mg/kg administered as single dose by LC-MS/MS method. The format is ADME, organism-based. To be noted: in vivo. Summed up: as §2
The nature of data set [14]: AUClast in F344 rat at 3 mg/kg, iv administered as single dose by LC-MS/MS method. The format is ADME, organism-based. More on the design: time 0 - last, dose 3 mg/kg, route intravenous. To be noted: plasma. Summed up:
as §4

Data set [15] can be described thus: Half life in F344 rat at 1 mg/kg, iv administered as single dose by LC-MS/MS method. In kind it is ADME, organism-based. Set-up: dose 1 mg/kg, route intravenous. To be noted: in vivo. Summed up: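 Fasted male F344 rats (146–185 g, n = 4 per dose) received single i.v. CS-1036. Plasma was sampled up to 48 h and analysed by LC-MS/MS. t1/2 came from noncompartmental regression of three or more log-transformed terminal-phase points. Mean ± S.D.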

A short description of data set [16]: Cmax in cynomolgus monkey at 3 mg/kg, po administered as single dose by LC-MS/MS method. The format is ADME, organism-based, Macaca fascicularis. More on the design: dose 3 mg/kg, route oral. To be noted: in vivo. Summed up: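 Fasted male F344 rats (146–185 g) and cynomolgus monkeys (3.48–4.29 kg), n = 4 each, received a single oral dose; monkeys had 2-week washouts. Plasma sampled up to 48 h, stored at […], assayed by LC-MS/MS with a deuterated internal standard. Cmax taken from observed data by noncompartmental analysis; mean ± S.D. (n = 3 or 4).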

Data set [17] in a line: Half life in cynomolgus monkey at 0.3 mg/kg, iv administered as single dose by LC-MS/MS method. The format is ADME, organism-based, Macaca fascicularis. Set-up: dose 0.3 mg/kg, route intravenous. To be noted: in vivo. Put shortly: as §2
A short description of data set [18]: AUC (0 to infinity) in F344 rat at 10 mg/kg, po administered as single dose by LC-MS/MS method. The format is ADME, organism-based. More on the design: time infinity, dose 10 mg/kg, route oral. To be noted: plasma. Put shortly: as §4
Data set [19] is described as follows: Clearance in cynomolgus monkey at 3 mg/kg, iv administered as single dose by LC-MS/MS method. In kind it is ADME, organism-based, Macaca fascicularis. Set-up: dose 3 mg/kg, route intravenous. To be noted: in vivo. Put shortly:
as §3

A short description of data set [20]: Clearance in cynomolgus monkey at 1 mg/kg, iv administered as single dose by LC-MS/MS method. In kind it is ADME, organism-based, Macaca fascicularis. Set-up: dose 1 mg/kg, route intravenous. To be noted: in vivo. Summed up: as §3
Data set [21] is described as follows: AUClast in F344 rat at 10 mg/kg, iv administered as single dose by LC-MS/MS method. In kind it is ADME, organism-based. More on the design: time 0 - last, dose 10 mg/kg, route intravenous. To be noted: plasma. Summed up:
as §4

Take `C[C@H]1O[C@@H](O[C@H]2[C@H](O)[C@@H](O)[C@@H](O[14C@H]3[14C@H](O)[14CH2]N[14C@@H]3[14CH2]O)O[C@@H]2CO)[C@H](O)[C@@H](O)[C@@H]1O`: the Drug excretion in [1] is 80.13%; in the data set on Cynomolgus monkey it was 83.8%; in data set [2], 15.32%; in [3], 0.46%; in data set [4], 70.49%; in data set [5], 77.21%. The compound further yielded a Drug excretion in data set [6] of 70.3%. Moreover, the Drug metabolism result in the data set with Plasma is “metabolite_not_detected”; in [7] it was “metabolite_not_detected”; in data set [8], “metabolite_not_detected”; in data set [9], “metabolite_detected”.

As for `C[C@H]1O[C@@H](O[C@H]2[C@H](O)[C@@H](O)[C@@H](O[C@H]3[C@H](O)CN[C@@H]3CO)O[C@@H]2CO)[C@H](O)[C@@H](O)[C@@H]1O`, the Tmax in [10] worked out at 1.75 h. For the same compound, the clearance worked out at 2.73 mL/min/kg in [11], 2.75 mL/min/kg in data set [19] and 2.84 mL/min/kg in data set [20]. Moreover, the total exposure AUC(0-inf) in data set [12] turned out to be 18200 ng·h/mL; in data set [18], 1080 ng·h/mL. In [13], this compound showed a bioavailability of 1.73%. Moreover, the AUC(0-t) in data set [14] was 18700 ng·h/mL; in data set [21] it was 53000 ng·h/mL. Also, the figures for the half-life in [15] and in [17] were 18.4 h and 2.51 h, respectively. Further, the Cmax in data set [16] amounted to 44.8 ng/mL.

Broadly, the Tmax is the time at which the peak concentration occurs. The clearance is the rate of elimination divided by the concentration. What is called AUC(0-inf) is total exposure, with the tail of the curve extrapolated. By bioavailability is commonly meant the share of a dose that reaches the circulation, judged against a reference dose that is usually intravenous. What is called AUC(0-t) is the area under the concentration-time curve up to a stated or last time point. A word on the half-life: it is the time needed for the level to fall by half in the phase considered. For orientation: Cmax means the highest concentration seen after dosing.
